The source of these data is ChEMBL document CHEMBL1142170, “Mechanism of activation of beta-D-2'-deoxy-2'-fluoro-2'-c-methylcytidine and inhibition of hepatitis C virus NS5B RNA polymerase” (Antimicrob Agents Chemother, 2007).

Experiment [1] can be described thus: Inhibition of HCV NS5B RNA polymerase S282T mutant assessed as incorporation of 32P-UMP into RNA. The arrangement: species or system Hepacivirus hominis. The essentials: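 Purified 21-aa C-terminally truncated NS5B (S282T; wild type for comparison) on minus-IRES template, run in 50 mM HEPES pH 7.5 with 1 mM MgCl2, 0.75 mM MnCl2, 2 mM DTT and [α-32P]UTP at 27°C. Natural substrate and inhibitor were both varied against fixed remaining NTPs (UTP 10 μM, others 100 μM). Product was membrane-captured and counted. Ki was obtained by fitting a competitive inhibition equation.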

Experiment [2] in a line: Inhibition of HCV NS5B RNA polymerase assessed as incorporation of 32P-UMP into RNA. The arrangement: species or system Hepacivirus hominis. The essentials:
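Steady-state Ki against truncated NS5B (wild-type and S282T) on minus IRES template, 27°C, HEPES pH 7.5 with Mg2+/Mn2+/DTT and [α-32P]UTP. For ATP analog, UTP 10, GTP and CTP 100 μM, ATP and inhibitor varied. For CTP analogs, UTP 10, ATP and GTP 100 μM, CTP and inhibitor varied. Membrane-bound product counted, rates fit to competitive inhibition.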

The Ki is the equilibrium dissociation constant of an inhibitor or competing ligand from its target. `C[C@@]1(O)[C@H](O)[C@@H](COP(=O)(O)OP(=O)(O)OP(=O)(O)O)O[C@H]1n1ccc(N)nc1=O` [2'-C-METHYLCYTIDINE TRIPHOSPHATE]: the values for the Ki in experiment [1] and in experiment [2] were 3.8 µM and 1.6 µM, respectively.

Turning to `C[C@@]1(O)[C@H](O)[C@@H](COP(=O)(O)OP(=O)(O)OP(=O)(O)O)O[C@H]1n1cnc2c(N)ncnc21`, the Ki in experiment [1] stood at 21.8 µM; in experiment [2], 1.5 µM.

For the molecule `C[C@@]1(F)[C@H](O)[C@@H](COP(=O)(O)OP(=O)(O)OP(=O)(O)O)O[C@H]1n1ccc(N)nc1=O` [PSI-6130-TP], the Ki in experiment [1] came to 2.5 µM; in experiment [2], 4.3 µM.
